This note sets out measurements from ChEMBL document CHEMBL1800025 (J Med Chem, 2011).

The target of test [1] is T1, Dual specificity tyrosine-phosphorylation-regulated kinase 2 (Homo sapiens) (UniProt Q92630).
T1 sequence (whole entry): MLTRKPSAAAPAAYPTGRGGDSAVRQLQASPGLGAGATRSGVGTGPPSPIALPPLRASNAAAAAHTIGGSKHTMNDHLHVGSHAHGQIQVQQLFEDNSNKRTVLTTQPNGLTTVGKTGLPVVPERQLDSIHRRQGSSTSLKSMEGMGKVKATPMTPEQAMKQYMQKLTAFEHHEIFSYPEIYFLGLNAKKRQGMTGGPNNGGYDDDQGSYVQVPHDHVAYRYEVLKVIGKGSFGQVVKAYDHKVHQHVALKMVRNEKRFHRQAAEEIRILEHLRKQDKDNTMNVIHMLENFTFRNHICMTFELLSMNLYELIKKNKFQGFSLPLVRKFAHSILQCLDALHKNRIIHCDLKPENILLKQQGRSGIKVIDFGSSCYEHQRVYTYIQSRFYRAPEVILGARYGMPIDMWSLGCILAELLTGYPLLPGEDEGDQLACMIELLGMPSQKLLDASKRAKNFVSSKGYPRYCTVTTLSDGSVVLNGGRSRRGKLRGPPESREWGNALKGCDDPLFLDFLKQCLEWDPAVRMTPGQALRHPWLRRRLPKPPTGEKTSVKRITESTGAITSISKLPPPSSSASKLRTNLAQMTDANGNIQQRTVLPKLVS
The test is described as follows: Inhibition of human recombinant GST-tagged DYRK2 using […] as substrate and [gamma32]-ATP at 10 uM after 30 mins by scintillation counting. In outline:
(§1)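 GST fusion kinases expressed in E. coli and purified on glutathione-agarose; DYRK1A is rat, DYRK2 is human. Assay buffer A (25 mM Tris-HCl pH 7.5, 10 mM MgCl2, 1 mM EGTA, 1 mM DTT, 50 μg/mL heparin) plus 0.15 mg/mL BSA. Woodtide 1.5 μg/assay with 15 μM [γ-33P]ATP, 30 min at 30 C. Product captured on P81 paper, washed in 1% phosphoric acid, scintillation counted. Activity expressed as percent of uninhibited control.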

The target of test [2] is Dual specificity tyrosine-phosphorylation-regulated kinase 1A (Rattus norvegicus) (UniProt Q63470). The test is described as follows: Inhibition of rat recombinant GST-tagged DYRK1A using KKISGRLSPIMTEQ as substrate and [gamma32]-ATP at 10 uM after 30 mins by scintillation counting. In outline: as §1
The species entered for test [3] is Sus scrofa. The test is described as follows: Inhibition of pig brain CK1 delta/epsilon using RRKHAAIGpSAYSITA as substrate at 10 uM. The method, boiled down: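 Native CK1δ/ε from porcine brain, assayed in 3-fold diluted buffer C with 25 μM CKS peptide substrate. 15 μM ATP final, 30 C. Activity is percent of uninhibited control after blank subtraction, with DMSO controls. Inhibitor tested over a range of concentrations up to 10 μM.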

In test [4] the test system is Cyclin-dependent kinase 5/p25 (Homo sapiens). Kind of test: Inhibition of human recombinant CDK5/p25 at 10 uM.
Test [5] concerns the target Dual specificity protein kinase CLK3 (Mus musculus) (UniProt O35492). Kind of test: Inhibition of mouse recombinant GST-tagged CLK3 using GRSRSRSRSRSR as substrate at 10 uM. The method, boiled down:
(§2)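 Mouse GST-fusion CLK1 or CLK3 expressed in E. coli. Assay buffer A (Tris-HCl pH 7.5, MgCl2, EGTA, DTT, heparin) plus 0.15 mg/mL BSA. RS peptide 1 μg/assay, 15 μM ATP final, 30 C. Blank subtracted; activity expressed as percent of activity without inhibitor. DMSO controls. Concentration range up to 10 μM.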

In test [6] the target is Serine/threonine-protein kinase pim-1 (Homo sapiens, UniProt P11309). Kind of test: Inhibition of human recombinant Pim1. The method, boiled down: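 Kinase assayed in buffer C (25 mM Mops pH 7.2, 60 mM beta-glycerophosphate, 30 mM p-nitrophenylphosphate, 15 mM MgCl2, 5 mM EGTA, 1 mM DTT, 0.1 mM vanadate) with 1 mg/mL histone H1. DMSO controls.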
Sequence of Serine/threonine-protein kinase pim-1 (P11309 whole entry): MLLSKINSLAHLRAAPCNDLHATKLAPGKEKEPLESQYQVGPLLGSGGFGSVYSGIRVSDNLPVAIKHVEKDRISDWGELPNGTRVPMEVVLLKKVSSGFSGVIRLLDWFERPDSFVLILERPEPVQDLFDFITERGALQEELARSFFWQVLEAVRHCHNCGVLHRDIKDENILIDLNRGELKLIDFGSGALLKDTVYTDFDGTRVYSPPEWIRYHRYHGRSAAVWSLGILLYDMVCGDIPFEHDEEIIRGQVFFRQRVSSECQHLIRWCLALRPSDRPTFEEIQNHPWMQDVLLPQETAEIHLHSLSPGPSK
The target of test [7] is Dual specificity protein kinase CLK1 (Mus musculus) (UniProt P22518). Kind of test: Inhibition of mouse recombinant GST-tagged CLK1 using GRSRSRSRSRSR as substrate at 10 uM. In outline: as §2
Sequence of Dual specificity protein kinase CLK1 (Mus musculus) (P22518 whole entry, looked up): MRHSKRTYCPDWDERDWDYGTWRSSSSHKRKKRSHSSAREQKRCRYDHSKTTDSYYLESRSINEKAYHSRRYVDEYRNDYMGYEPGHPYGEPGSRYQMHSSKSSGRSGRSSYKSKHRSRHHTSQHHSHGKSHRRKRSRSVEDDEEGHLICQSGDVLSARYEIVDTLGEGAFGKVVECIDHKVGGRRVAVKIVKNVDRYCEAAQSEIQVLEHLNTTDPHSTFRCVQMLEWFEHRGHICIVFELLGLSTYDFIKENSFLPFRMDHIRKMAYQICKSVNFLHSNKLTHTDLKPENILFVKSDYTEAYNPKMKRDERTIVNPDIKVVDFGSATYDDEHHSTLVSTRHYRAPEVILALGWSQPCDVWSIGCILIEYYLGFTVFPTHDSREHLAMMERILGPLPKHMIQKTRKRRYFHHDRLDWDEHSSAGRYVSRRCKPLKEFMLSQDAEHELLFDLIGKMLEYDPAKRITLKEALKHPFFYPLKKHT
Test [8] has as its target Cyclin-dependent kinase 5/CDK5 activator 1 (Homo sapiens) (UniProt Q00535+Q15078). Kind of test: Inhibition of human recombinant CDK5/p25 at 10 uM. Type of test: protein-complex assay. In outline: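 Kinase assayed in buffer C (25 mM Mops pH 7.2, 60 mM beta-glycerophosphate, 30 mM p-nitrophenylphosphate, 15 mM MgCl2, 5 mM EGTA, 1 mM DTT, 0.1 mM vanadate) with 1 mg/mL histone H1. 15 μM ATP final, 30 C. Activity is percent of activity without inhibitor, after blank subtraction. DMSO controls.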

Test [9] has as its target Dual specificity tyrosine-phosphorylation-regulated kinase 1A (Rattus norvegicus, UniProt Q63470). The test is described as follows: Inhibition of rat recombinant GST-tagged DYRK1A using KKISGRLSPIMTEQ as substrate and [gamma32]-ATP after 30 mins by scintillation counting. In outline: (§3)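 GST fusion kinases expressed in E. coli and purified on glutathione-agarose; DYRK1A is rat, DYRK2 is human. Assay buffer A (25 mM Tris-HCl pH 7.5, 10 mM MgCl2, 1 mM EGTA, 1 mM DTT, 50 μg/mL heparin) plus 0.15 mg/mL BSA. Product captured on P81 paper, washed in 1% phosphoric acid, scintillation counted. Activity expressed as percent of uninhibited control.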

Test [10] concerns the target T2, Dual specificity tyrosine-phosphorylation-regulated kinase 2 (Homo sapiens, UniProt Q92630).
T2 sequence (Q92630 whole entry): T1 sequence (whole entry)
Kind of test: Inhibition of human recombinant GST-tagged DYRK2 using KKISGRLSPIMTEQ as substrate and [gamma32]-ATP after 30 mins by scintillation counting. The method, boiled down: as §3

The target in test [11] is Dual specificity protein kinase CLK1 (Homo sapiens) (UniProt P49759). The test is described as follows: Inhibition of CLK1 transfected in human HeLa cells assessed as increase in exon inclusion ratio after 24 hrs by RT-PCR analysis. Format: cell-based. The method, boiled down: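 HeLa cells were transfected with […], with kinase-dead CLK1/K190R as comparator. Inhibitors at varying doses were added 3 h post-transfection, with 0.5% DMSO final in all cultures. Cells were harvested 24 h post-transfection, total RNA was extracted, and E1A splicing products were analysed by RT-PCR. Isoform molar ratios were measured by Bioanalyzer to give the exon inclusion ratio. Three independent samples were used.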
Sequence of Dual specificity protein kinase CLK1 (Homo sapiens) (P49759 whole entry, looked up, canonical isoform): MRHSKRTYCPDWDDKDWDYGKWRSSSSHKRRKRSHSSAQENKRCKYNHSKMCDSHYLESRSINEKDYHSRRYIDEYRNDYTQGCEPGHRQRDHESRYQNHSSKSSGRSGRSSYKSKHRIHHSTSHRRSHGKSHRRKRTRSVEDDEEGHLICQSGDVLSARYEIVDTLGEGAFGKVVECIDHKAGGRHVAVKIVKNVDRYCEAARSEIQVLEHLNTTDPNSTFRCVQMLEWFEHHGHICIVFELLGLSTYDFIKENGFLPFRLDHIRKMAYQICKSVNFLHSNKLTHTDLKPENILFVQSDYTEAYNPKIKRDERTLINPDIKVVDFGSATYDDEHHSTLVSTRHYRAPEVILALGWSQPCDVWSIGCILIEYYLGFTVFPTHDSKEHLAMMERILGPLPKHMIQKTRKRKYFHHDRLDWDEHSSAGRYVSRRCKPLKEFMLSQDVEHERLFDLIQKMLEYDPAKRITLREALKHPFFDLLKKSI

Test [12] has as its target Dual specificity protein kinase CLK3 (Mus musculus, UniProt O35492). Kind of test: Inhibition of mouse recombinant GST-tagged CLK3 using GRSRSRSRSRSR as substrate. The method, boiled down: as §2
For test [13], the target named is Dual specificity protein kinase CLK1 (Mus musculus, UniProt P22518). The test is described as follows: Inhibition of mouse recombinant GST-tagged CLK1 using GRSRSRSRSRSR as substrate. In outline: as §2
Sequence of Dual specificity protein kinase CLK1 (P22518 whole entry): as the sequence (P22518 whole entry, looked up) above
The target of test [14] is Glycogen synthase kinase-3 alpha/beta (Sus scrofa). The test is described as follows: Inhibition of pig brain GSK-3alpha/beta.

Activity calls are given as the source filed them. The rule behind the calls is not given here.

Sequence of Dual specificity protein kinase CLK3 (Mus musculus) (O35492 whole entry, the tested form may be a part): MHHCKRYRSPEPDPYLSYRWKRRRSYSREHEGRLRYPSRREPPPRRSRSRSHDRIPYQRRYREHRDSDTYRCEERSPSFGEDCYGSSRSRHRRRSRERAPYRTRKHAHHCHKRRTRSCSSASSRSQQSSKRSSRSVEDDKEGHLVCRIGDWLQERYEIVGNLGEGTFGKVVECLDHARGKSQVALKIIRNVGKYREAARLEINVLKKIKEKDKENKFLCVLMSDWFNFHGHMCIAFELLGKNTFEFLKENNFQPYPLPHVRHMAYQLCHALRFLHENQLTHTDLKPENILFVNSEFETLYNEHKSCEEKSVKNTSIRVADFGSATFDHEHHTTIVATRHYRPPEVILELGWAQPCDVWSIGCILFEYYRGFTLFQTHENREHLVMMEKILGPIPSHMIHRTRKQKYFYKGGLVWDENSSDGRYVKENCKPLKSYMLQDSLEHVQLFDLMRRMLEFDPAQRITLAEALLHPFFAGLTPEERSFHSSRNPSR
Sequence of Dual specificity protein kinase CLK3 (O35492 whole entry): as the sequence (O35492 whole entry, the tested form may be a part) above
Sequence of Cyclin-dependent kinase 5/CDK5 activator 1 (Homo sapiens) (Q00535 whole entry): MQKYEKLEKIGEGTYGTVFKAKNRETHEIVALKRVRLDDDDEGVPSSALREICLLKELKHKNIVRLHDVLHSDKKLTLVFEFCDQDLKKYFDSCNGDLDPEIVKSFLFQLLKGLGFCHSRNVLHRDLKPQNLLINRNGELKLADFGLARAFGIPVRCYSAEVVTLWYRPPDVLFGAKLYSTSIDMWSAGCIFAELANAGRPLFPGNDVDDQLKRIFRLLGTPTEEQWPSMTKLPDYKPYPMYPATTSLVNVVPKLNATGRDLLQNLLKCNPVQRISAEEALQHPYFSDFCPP
Sequence of Cyclin-dependent kinase 5/CDK5 activator 1 (Homo sapiens) (Q15078 99-307 partner limits assumed): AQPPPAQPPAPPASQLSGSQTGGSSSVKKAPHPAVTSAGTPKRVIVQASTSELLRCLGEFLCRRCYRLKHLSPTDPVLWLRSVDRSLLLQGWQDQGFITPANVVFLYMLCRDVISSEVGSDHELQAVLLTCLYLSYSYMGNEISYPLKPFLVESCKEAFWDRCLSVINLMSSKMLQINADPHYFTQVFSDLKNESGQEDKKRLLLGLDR

For the compound `CCCNC1=N/C(=C\c2ccccc2)C(=O)N1C`, the inhibition result in test [1], in [2], in [3], in [4], in [5] and in test [7] was “inactive” throughout. Further, the inhibition result in [8] was “inactive”. In addition, in [6], the IC50 is more than 10000 nM.

Regarding `CCCNC1=N/C(=C\c2ccc3c(c2)OCO3)C(=O)N1CCC`, the inhibition entry in test [3], in [5], in [7] and in test [8] was “inactive” throughout. The results for the IC50 in [6], in test [9] and in test [10] were more than 10000 nM, more than 10000 nM and 2100 nM, respectively.

For `CCN1/C(=C/C(C)=O)Sc2ccc(OC)cc21`, the “increase in exon inclusion ratio” value in test [11] is “Dose-dependent effect”.

For the compound `CC[C@H](CO)Nc1nc(NCc2ccccc2)c2ncn(C(C)C)c2n1`, the “increase in exon inclusion ratio” value in [11] was “inactive”.

For `CN1C(=O)/C(=C/c2ccc3c(c2)OCO3)N=C1NCCN1CCOCC1`, the IC50 in [12] is 8000 nM; in [13], 80 nM; in test [14] it was 4000 nM; in test [6], 6200 nM; in [9] it was 1200 nM; in [10], 1600 nM. In addition, the inhibition entry in test [3] and in [4] was “inactive” in each case.

With `CN1C(=O)/C(=C/c2ccc3c(c2)OCO3)N=C1NCCO`, the IC50 was more than 10000 nM in test [12]; 120 nM in [13]; 1300 nM in [14]; more than 10000 nM in test [6]; 7000 nM in test [9]; 10000 nM in test [10]. Further, the inhibition result in test [3] and in test [4] was “inactive” in each case.

Take `CCCNC1=N/C(=C\c2ccc3c(c2)OCO3)C(=O)N1c1ccccc1`: the half-inhibitory concentration (IC50) in test [12], in [13], in test [6], in test [9] and in [10] was more than 10000 nM in each case. Besides, the inhibition entry in [3] and in [8] was “inactive” in each case.

As to `COc1ccc2c(c1)[nH]c1c(C)nccc12`, the “increase in exon inclusion ratio” value in test [11] is “Dose-dependent effect”.

With `CC(C)CNC1=N/C(=C\c2ccc3c(c2)OCO3)C(=O)N1C`, the IC50 in [12] turned out to be 900 nM; in test [13], 120 nM; in test [14], 3100 nM; in test [6], 2000 nM; in test [9], 170 nM; in test [10] it was 210 nM. Moreover, the inhibition result in test [3] and in [4] was “inactive” each time.

Regarding `CCCNC1=N/C(=C\c2cc(OC)c(OC)c(OC)c2)C(=O)N1C`, the inhibition entry in [2], in test [3], in test [4], in [5] and in test [8] was “inactive” throughout. Moreover, the IC50 in test [13], in test [6] and in test [10] was more than 10000 nM each time.

Turning to `C=CCNC1=N/C(=C\c2ccc3c(c2)OCO3)C(=O)N1C`, the IC50 in [12] turned out to be 880 nM; in test [13] it was 200 nM; in test [14], 1600 nM; in [6], 4200 nM; in [9], 440 nM; in test [10], 620 nM. The inhibition result in test [3] and in [4] was “inactive” each time.

`CCCNC1=N/C(=C\c2ccccc2O)C(=O)N1C`: the IC50 in [12], in test [13], in test [6] and in test [10] was more than 10000 nM each time. Further, the inhibition entry in test [3], in [4] and in test [8] was “inactive” in each case.

Consider `CCCNC1=N/C(=C\c2ccc3c(c2)OCO3)C(=O)N1`, for which the IC50 is 2200 nM in [12]; 130 nM in [13]; 7300 nM in test [14]; 2500 nM in [6]; 240 nM in test [9]; 120 nM in test [10]. In addition, the inhibition result in [3] and in [4] was “inactive” throughout.

As for `CCNC1=N/C(=C\c2ccc3c(c2)OCO3)C(=O)N1C`, the IC50 was 2100 nM in test [12]; 170 nM in test [13]; 16000 nM in [14]; 7200 nM in test [6]; 580 nM in [9]; 640 nM in test [10]. For the same compound, the inhibition result in test [3] and in [4] was “inactive” throughout.

Consider `O=C1NC(Nc2ccc3c(c2)OCCO3)=N/C1=C\c1ccc2c(c1)OCO2`, for which the IC50 is more than 10000 nM in test [12]; 320 nM in [13]; more than 10000 nM in [14]; more than 10000 nM in test [6]; 170 nM in test [9]; 110 nM in test [10]. Moreover, the inhibition result in test [3] and in test [4] was “inactive” throughout.

In the case of `O=C1NC(NCC2CC2)=N/C1=C\c1ccc2c(c1)OCO2`, the IC50 amounted to 610 nM in [12]; 83 nM in test [13]; 4700 nM in [14]; 1500 nM in test [6]; 100 nM in test [9]; 47 nM in test [10]. For the same compound, the inhibition result in [3] and in [4] was “inactive” in each case.

`CC(C)CCNC1=N/C(=C\c2ccc3c(c2)OCO3)C(=O)N1C`: the IC50 in test [12] stood at 960 nM; in [13], 160 nM; in test [14], 2000 nM; in [6], 2100 nM; in [9], 460 nM; in test [10] it was 560 nM. The inhibition entry in test [3] and in test [4] was “inactive” in each case.

One may read the IC50 as the concentration that gives 50% inhibition.
